Experimental data published in ChEMBL document CHEMBL5038663, “Probing the Requirements for Dual Angiotensin-Converting Enzyme C-Domain Selective/Neprilysin Inhibition” (J Med Chem, 2022).

Legend:
Homo sapiens = species on record: Homo sapiens; assay: Selectivity ratio of Ki for human ACE N-domain expressed in CHO cells to Ki for human ACE C-domain expressed in CHO cells; format: cell-based
Method in brief: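 Ki for each ACE domain from IC50 by Cheng-Prusoff for competitive inhibition, Ki = IC50/(1 + [S]/Km). […] Ratio taken as N-domain Ki over C-domain Ki.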

[1] = target: T1, Angiotensin-converting enzyme (Homo sapiens, UniProt P12821); assay: Inhibition of recombinant human ACE C-domain expressed in CHO cells using Cbz-Phe-His-Leu as substrate preincubated for 15 mins followed by substrate addition and measured after 10 mins by fluorescence spectrophotometric analysis
T1 sequence (P12821 whole entry): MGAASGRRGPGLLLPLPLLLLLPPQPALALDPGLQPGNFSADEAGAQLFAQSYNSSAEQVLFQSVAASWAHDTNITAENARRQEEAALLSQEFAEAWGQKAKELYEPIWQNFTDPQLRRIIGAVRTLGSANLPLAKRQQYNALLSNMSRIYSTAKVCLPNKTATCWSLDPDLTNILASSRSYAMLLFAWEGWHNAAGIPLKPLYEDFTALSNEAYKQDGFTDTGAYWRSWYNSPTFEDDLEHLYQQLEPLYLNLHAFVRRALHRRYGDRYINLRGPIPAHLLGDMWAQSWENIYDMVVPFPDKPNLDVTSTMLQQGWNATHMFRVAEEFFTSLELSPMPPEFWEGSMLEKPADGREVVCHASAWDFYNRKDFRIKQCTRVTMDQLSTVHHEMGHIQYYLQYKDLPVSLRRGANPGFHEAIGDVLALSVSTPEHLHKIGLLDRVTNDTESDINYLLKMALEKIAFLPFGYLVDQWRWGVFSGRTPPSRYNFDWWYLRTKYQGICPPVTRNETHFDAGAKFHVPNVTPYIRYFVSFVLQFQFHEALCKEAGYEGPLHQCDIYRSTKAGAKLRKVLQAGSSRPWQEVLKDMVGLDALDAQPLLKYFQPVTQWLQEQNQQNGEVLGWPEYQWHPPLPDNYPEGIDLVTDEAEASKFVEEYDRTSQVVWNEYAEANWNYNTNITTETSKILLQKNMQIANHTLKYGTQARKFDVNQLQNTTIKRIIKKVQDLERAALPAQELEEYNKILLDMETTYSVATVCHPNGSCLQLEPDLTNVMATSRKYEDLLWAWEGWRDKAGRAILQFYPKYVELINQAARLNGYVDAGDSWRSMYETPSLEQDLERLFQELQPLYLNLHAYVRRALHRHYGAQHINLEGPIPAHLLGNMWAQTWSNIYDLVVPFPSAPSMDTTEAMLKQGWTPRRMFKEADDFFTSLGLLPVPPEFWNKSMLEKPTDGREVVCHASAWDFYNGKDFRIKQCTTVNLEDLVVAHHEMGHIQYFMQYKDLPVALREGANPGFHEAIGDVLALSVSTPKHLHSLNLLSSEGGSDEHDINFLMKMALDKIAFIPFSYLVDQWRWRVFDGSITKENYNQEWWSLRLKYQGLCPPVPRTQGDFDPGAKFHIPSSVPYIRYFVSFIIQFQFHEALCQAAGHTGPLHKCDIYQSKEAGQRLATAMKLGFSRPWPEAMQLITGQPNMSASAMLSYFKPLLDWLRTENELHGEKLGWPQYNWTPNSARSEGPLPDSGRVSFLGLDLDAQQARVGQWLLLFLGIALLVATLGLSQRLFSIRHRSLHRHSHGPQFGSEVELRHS
Method in brief: (§1)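 Fully glycosylated single-domain human ACE (C-domain D629, N-domain Δ36NJ) from CHO cells. Two-fold inhibitor dilution in 100 mM potassium phosphate pH 8.3, 300 mM NaCl, 10 μM ZnCl₂. Preincubation 15 min at 22 °C. 10 min at 37 °C, stopped with NaOH/o-phthalaldehyde, then HCl. Triplicates, n ≥ 2 independent experiments.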

[2] = target: T1, Angiotensin-converting enzyme; assay: Inhibition of recombinant human ACE N-domain expressed in CHO cells using Cbz-Phe-His-Leu as substrate preincubated for 15 mins followed by substrate addition and measured after 10 mins by fluorescence spectrophotometric analysis; method in brief: as §1
Neprilysin = Neprilysin (Homo sapiens, UniProt P08473); assay: Inhibition of hGH-8His-NEP expressed in CHO cells preincubated for 15 mins followed by […] peptide substrate addition by fluorescence spectrophotometric analysis; format: cell-based
Neprilysin, sequence (P08473 whole entry, the tested form may be a part): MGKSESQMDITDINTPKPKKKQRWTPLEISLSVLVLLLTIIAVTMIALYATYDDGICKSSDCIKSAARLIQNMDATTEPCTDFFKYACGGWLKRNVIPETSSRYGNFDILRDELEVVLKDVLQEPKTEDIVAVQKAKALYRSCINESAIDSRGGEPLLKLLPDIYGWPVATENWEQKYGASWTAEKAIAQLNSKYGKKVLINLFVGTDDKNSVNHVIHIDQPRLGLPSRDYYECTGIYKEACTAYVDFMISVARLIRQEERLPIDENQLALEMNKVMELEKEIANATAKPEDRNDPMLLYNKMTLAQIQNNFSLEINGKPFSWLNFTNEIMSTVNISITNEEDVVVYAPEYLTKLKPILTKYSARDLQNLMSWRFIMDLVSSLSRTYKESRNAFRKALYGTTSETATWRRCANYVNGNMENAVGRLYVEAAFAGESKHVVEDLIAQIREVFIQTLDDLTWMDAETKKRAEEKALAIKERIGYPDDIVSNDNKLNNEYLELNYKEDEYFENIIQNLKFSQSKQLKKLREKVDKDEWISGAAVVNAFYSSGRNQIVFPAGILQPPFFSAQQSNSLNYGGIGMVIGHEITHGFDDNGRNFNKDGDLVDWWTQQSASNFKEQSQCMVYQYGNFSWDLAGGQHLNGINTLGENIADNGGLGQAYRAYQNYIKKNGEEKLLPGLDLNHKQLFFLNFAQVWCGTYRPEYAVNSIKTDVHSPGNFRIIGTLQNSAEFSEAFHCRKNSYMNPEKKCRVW
Method in brief: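 Secreted glycosylated human NEP ectodomain (hGH-8His fusion) from CHO cells, purified by cobalt affinity. Two-fold inhibitor serial dilution in 50 mM Tris pH 8.3, 0.05% Brij-35, 300 mM NaCl, 10 μM ZnCl₂. Enzyme and inhibitor preincubated 15 min at 22 °C. […] Continuous fluorescence at ex 320/em 405 nm. Triplicates, n ≥ 2 independent experiments.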

Compound | Ratio Ki (Homo sapiens) | Ki [1] [nM] | Ki [2] [nM] | Ki (Neprilysin) [nM]
CCCC[C@H](N[C@@H](CCc1ccccc1)C(=O)O)C(=O)N[C@@H](Cc1ccc(O)cc1)C(=O)O | 3.5 | 35 | 120 | 600
Cc1ccc([C@H]2CC[C@@H](C(=O)O)N2C(=O)CN[C@@H](CCc2ccccc2)C(=O)O)cc1 | 8 | 440 | 3400 | > 50000
NCCCC[C@H](N[C@@H](CCc1ccccc1)C(=O)O)C(=O)N[C@@H](Cc1c[nH]c2ccccc12)C(=O)O | 189 | 9 | 1700 | > 150000
CCCC[C@H](N[C@@H](CCc1ccccc1)C(=O)O)C(=O)N[C@@H](Cc1c[nH]c2ccccc12)C(=O)O | 37 | 100 | 3790 | 19000
